Data published in ChEMBL document CHEMBL1137687, “Anti-HIV evaluation of benzo[d]isothiazole hydrazones” (Eur J Med Chem, 2009).

Assays:
[1] = test system: Human immunodeficiency virus 1; experiment: Antiviral activity against wild type HIV1 3B assessed as protection as protection against virus-induced cytopathogenicity after 4 days by MTT assay; format: functional; details: Human immunodeficiency virus 1, 3B, 96 h
Outline: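 HIV-1 IIIB from supernatants of persistently infected H9/IIIB cells. MT-4 cells, 1 × 10⁴ per well in RPMI 1640 with 10% FCS, exposed to serial compound dilutions (100 mM DMSO stock diluted in medium). Virus inoculum sized in CCID₅₀ to give complete cytopathogenicity by day 4. Incubated at 37 °C, then viability read by MTT. EC₅₀ taken as concentration giving 50% protection from virus-induced cytopathogenicity.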

[2] = test system: Human immunodeficiency virus 1; experiment: Antiviral activity against NNRTI-resistant HIV1 3B with reverse transcriptase K103R+V179D+P225H mutation in human MT4 cells assessed as protection against virus-induced cytopathogenicity after 4 days by MTT assay; format: functional, organism-based; details: Human immunodeficiency virus 1, 3B, MT4, 96 h
Outline: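 K103R+V179D+P225H (EFV^R) virus, from IIIB passaged in MT-4 cells under efavirenz; stock 4.0×10⁷ CCID50/mL. Added to 1×10⁴ MT-4 cells/well (RPMI 1640, 10% FCS, 37 °C, 5% CO2) with compound dilutions from 100 mM DMSO stock, amount causing complete cytopathogenicity at day 4. Viability by MTT; EC50 = concentration giving 50% protection.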

[3] = test system: Human immunodeficiency virus 1; experiment: Antiviral activity against NNRTI-resistant HIV1 3B with reverse transcriptase K103N+Y181C mutation in human MT4 cells assessed as protection against virus-induced cytopathogenicity after 4 days by MTT assay; format: functional, organism-based; details: Human immunodeficiency virus 1, 3B, MT4, 96 h
Outline: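 MT-4 cells (RPMI 1640, 10% FCS, 37 °C, 5% CO2), 1×10⁴/well, with compound serial dilutions from 100 mM DMSO stock, infected with K103N+Y181C virus (NIH A17, from IIIB passaged in H9 cells with BI-RG 587; stock 2.1×10⁷ CCID50/mL) at dose giving full cytopathogenicity by day 4. MTT viability; EC50 = 50% protection.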

[4] = test system: Human immunodeficiency virus 1; experiment: Antiviral activity against NNRTI-resistant HIV1 with reverse transcriptase Y181C mutation in human MT4 cells assessed as protection against virus-induced cytopathogenicity after 4 days by MTT assay; format: functional, organism-based; details: Human immunodeficiency virus 1, MT4, 96 h
Outline: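 Y181C virus (NIH N119) came from an AZT-sensitive clinical isolate passaged in CEM then MT-4 cells with nevirapine; stock 1.2×10⁸ CCID50/mL. It infected 1×10⁴ MT-4 cells/well (RPMI 1640, 10% FCS, 37 °C, 5% CO2) with compound dilutions from 100 mM DMSO stock, at a dose giving full cytopathogenicity by day 4. Readout MTT; EC50 = 50% protection.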

[5] = Cytotoxicity against mock-infected human MT4 cells after 4 days by MTT assay; format: cell-based
Outline: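 Mock-infected MT-4 cells, 1 × 10⁴ per well in RPMI 1640 with 10% FCS, 37 °C, 5% CO₂. Exposed to serial compound dilutions from a 100 mM DMSO stock diluted in medium, in parallel with the antiviral assay. Viability read by MTT. CC₅₀ taken as concentration reducing viability of mock-infected cells by 50%.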

| SMILES | EC50 [1] [µM] | EC50 [2] [µM] | EC50 [3] [µM] | EC50 [4] [µM] | CC50 at 96 h [5] [µM] |
| --- | --- | --- | --- | --- | --- |
| O=c1c2ccccc2sn1/N=C/c1ccccc1 | 11 | 8.6 | > 17 | > 17 | 17 |
| O=c1c2ccccc2sn1/N=C/c1ccccc1O | > 18 | > 18 | > 18 | > 18 | 18 |
| Cc1ccc2sn(/N=C/c3ccccc3F)c(=O)c2c1 | > 18 | > 18 | > 18 | > 18 | 18 |
| Cc1ccc2sn(/N=C/c3ccccc3[N+](=O)[O-])c(=O)c2c1 | > 100 | 100 | > 100 | > 100 | > 100 |
| O=c1c2ccccc2sn1/N=C/c1cccc([N+](=O)[O-])c1 | 36 | 11 | 57 | 13 | > 100 |
| O=c1c2ccccc2sn1/N=C/c1ccc2c(c1)OCO2 | > 17 | > 17 | > 17 | > 17 | 17 |
| O=c1c2ccccc2sn1/N=C/c1cccc(O)c1 | > 15 | > 15 | > 15 | > 15 | 15 |
| Cc1ccc2sn(/N=C/c3ccc(Cl)cc3)c(=O)c2c1 | 24 | 11 | 33 | 22 | 57 |
| Cc1ccc2sn(/N=C/C=C/c3ccccc3)c(=O)c2c1 | > 19 | > 19 | > 19 | > 19 | 19 |
| Cc1ccc2sn(/N=C/c3ccc(O)c(O)c3)c(=O)c2c1 | > 49 | > 49 | > 49 | > 49 | 49 |
| O=c1c2ccccc2sn1/N=C/c1ccc(F)cc1 | 4.4 | ≥ 17 | > 17 | > 17 | 17 |
| Cc1ccc2sn(/N=C/c3cccc([N+](=O)[O-])c3)c(=O)c2c1 | 48 | 18 | 83 | 32 | > 100 |
| O=c1c2ccccc2sn1/N=C/c1ccc([N+](=O)[O-])cc1 | 45 | 33 | 36 | 29 | > 100 |
| Cc1ccc2sn(/N=C/c3ccccc3O)c(=O)c2c1 | > 30 | > 30 | > 30 | > 30 | 30 |
| O=c1c2ccccc2sn1/N=C/c1ccc([N+](=O)[O-])cc1[N+](=O)[O-] | > 100 | > 100 | > 100 | – | > 100 |
| O=c1c2ccccc2sn1/N=C/c1ccc(O)cc1O | > 21 | > 21 | > 21 | > 21 | 21 |
| CCCCCCCCCCC/C=N/n1sc2ccc(C)cc2c1=O | > 19 | > 19 | > 19 | > 19 | 19 |
| O=c1c2ccccc2sn1/N=C/C=C/c1ccccc1 | > 18 | > 18 | > 18 | > 18 | 18 |
| COc1cc(/C=N/n2sc3ccccc3c2=O)ccc1O | > 15 | > 15 | > 15 | > 15 | 15 |
| COc1cc(/C=N/n2sc3ccc(C)cc3c2=O)ccc1O | > 16 | > 16 | > 16 | > 16 | 16 |
| O=c1c2ccccc2sn1/N=C/c1ccc(O)c(O)c1 | > 44 | > 44 | > 44 | > 44 | 44 |
| O=c1c2ccccc2sn1/N=C/c1ccccc1Cl | 20 | 24 | > 47 | 26 | 47 |

| SMILES | EC50 [1] [µM] | EC50 [2] [µM] | EC50 [3] [µM] | EC50 [4] [µM] | CC50 at 96 h [5] [µM] |
| --- | --- | --- | --- | --- | --- |
| Cc1ccc2sn(/N=C/c3cccc(Cl)c3)c(=O)c2c1 | > 59 | 25 | > 59 | > 59 | 59 |
| Cc1ccc2sn(/N=C/c3cccc(O)c3)c(=O)c2c1 | > 16 | 8.4 | > 16 | > 16 | 16 |
| Cc1ccc2sn(/N=C/c3ccco3)c(=O)c2c1 | > 18 | > 18 | > 18 | > 18 | 18 |
| CCCCCCCCCCC/C=N/n1sc2ccccc2c1=O | > 17 | > 17 | > 17 | > 17 | 17 |
| O=c1c2ccccc2sn1/N=C/c1ccc(Cl)cc1 | > 26 | 2.9 | > 26 | ≥ 11 | 26 |
| O=c1c2ccccc2sn1/N=C/c1ccc(O)cc1 | > 18 | 8.4 | > 18 | > 18 | 18 |
| Cc1ccc2sn(/N=C/c3ccccc3)c(=O)c2c1 | ≥ 33 | ≥ 33 | > 44 | ≥ 33 | 44 |
| Cc1ccc2sn(/N=C/c3ccc([N+](=O)[O-])cc3)c(=O)c2c1 | > 100 | 72 | > 100 | ≥ 100 | > 100 |
| Cc1ccc2sn(/N=C/c3ccc([N+](=O)[O-])cc3[N+](=O)[O-])c(=O)c2c1 | > 100 | > 100 | > 100 | > 100 | > 100 |
| Cc1ccc2sn(/N=C/c3ccc(O)cc3)c(=O)c2c1 | > 23 | ≥ 23 | > 23 | > 23 | 23 |
| O=c1c2ccccc2sn1/N=C/c1cccc(F)c1 | > 15 | 9 | > 15 | > 15 | 15 |
| Cc1ccc2sn(/N=C/c3cccc(F)c3)c(=O)c2c1 | > 30 | > 30 | > 30 | > 30 | 30 |
| COc1ccc(/C=N/n2sc3ccccc3c2=O)cc1 | > 19 | > 19 | > 19 | > 19 | 19 |
| Cc1ccc2sn(/N=C/c3ccc(F)cc3)c(=O)c2c1 | > 15 | 7.3 | > 15 | > 15 | 15 |
| Cc1ccc2sn(/N=C/c3ccc4c(c3)OCO4)c(=O)c2c1 | 33 | 20 | 47 | 33 | > 100 |
| O=c1c2ccccc2sn1/N=C/c1ccccc1F | ≥ 11 | > 20 | > 20 | > 20 | 20 |
| Cc1ccc2sn(/N=C/c3ccccc3Cl)c(=O)c2c1 | 82 | 79 | > 100 | 100 | > 100 |
| COc1ccc(/C=N/n2sc3ccc(C)cc3c2=O)cc1 | > 55 | > 55 | > 55 | > 55 | 55 |
| O=c1c2ccccc2sn1/N=C/c1ccco1 | > 18 | > 18 | > 18 | > 18 | 18 |
| O=c1c2ccccc2sn1/N=C/c1ccccc1[N+](=O)[O-] | 19 | 20 | 33 | 20 | 68 |
| O=c1c2ccccc2sn1/N=C/c1cccc(Cl)c1 | 100 | 68 | ≥ 100 | ≥ 100 | > 100 |
